# Assays:
# [1] = target: T1, Calcitonin gene-related peptide type 1 receptor (Homo sapiens, UniProt O60894+Q16602); test: Displacement of [125I]CGRP from CGRP receptor in human SK-N-MC cells; format: cell-based
# In short: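 Radioligand competition binding in human neuroblastoma SK-N-MC cells, which endogenously express CGRP receptor of identical sequence to the cloned human receptor. IC50 determined from compound competition for the radioligand.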
# [2] = target: T1, Calcitonin gene-related peptide type 1 receptor; test: Antagonist activity at CGRP receptor in human SK-N-MC cells assessed as inhibition of CGRP-stimulated formation of cyclic AMP; format: functional, cell-based
# [3] = Inhibition of CGRP-induced dilation in potassium chloride pre-contracted ex vivo migraine model of human intracranial artery rings
# [4] = target: cytochrome P450 (isoform not stated) (Homo sapiens, UniProt P04798+P05177+P05181+P08684+P10632+P10635+P11509+P11712+P13584+P20813+P20815+P20853+P24462+P24903+P33260+P33261+P51589+P78329+P98187+Q02928+Q08477+Q16678+Q16696+Q5TCH4+Q6VVX0+Q7Z449+Q8TAV3+Q96SQ9+Q9HB55); test: Inhibition of cytochrome P450; format: ADME
# [5] = target: Cytochrome P450 3A4 (Homo sapiens, UniProt P08684); test: Inhibition of CYP3A4; format: ADME
# [6] = target: Cytochrome P450 2C9 (Homo sapiens, UniProt P11712); test: Inhibition of recombinant CYP2C9; format: ADME
# [7] = target: Cytochrome P450 2C19 (Homo sapiens, UniProt P33261); test: Inhibition of recombinant CYP2C19; format: ADME
# [8] = target: T2, Cytochrome P450 1A2 (Homo sapiens, UniProt P05177); test: Inhibition of recombinant CYP1A2; format: ADME
# T2 sequence (P05177 whole entry): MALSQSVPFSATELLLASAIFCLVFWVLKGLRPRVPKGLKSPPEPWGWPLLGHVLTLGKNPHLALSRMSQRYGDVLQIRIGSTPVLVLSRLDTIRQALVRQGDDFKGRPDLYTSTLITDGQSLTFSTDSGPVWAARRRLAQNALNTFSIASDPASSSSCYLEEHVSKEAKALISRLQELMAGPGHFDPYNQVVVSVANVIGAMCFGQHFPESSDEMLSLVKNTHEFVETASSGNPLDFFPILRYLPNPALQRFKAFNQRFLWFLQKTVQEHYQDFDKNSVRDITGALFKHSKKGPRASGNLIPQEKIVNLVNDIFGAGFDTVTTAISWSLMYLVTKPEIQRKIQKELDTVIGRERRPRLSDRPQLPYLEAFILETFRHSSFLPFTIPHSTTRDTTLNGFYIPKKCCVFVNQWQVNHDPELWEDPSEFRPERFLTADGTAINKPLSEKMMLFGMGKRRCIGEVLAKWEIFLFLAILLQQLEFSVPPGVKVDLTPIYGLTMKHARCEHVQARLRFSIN
# [9] = Metabolic stability of the compound in human liver microsomes assessed as compound remaining at 3 uM after 10 mins; format: ADME, Microsome; details: read-out: Stability
# [10] = Metabolic stability of the compound in rat liver microsomes assessed as compound remaining at 3 uM after 10 mins; format: ADME, Microsome; details: read-out: Stability
# T1 sequence (Q16602 whole entry, one chain of several): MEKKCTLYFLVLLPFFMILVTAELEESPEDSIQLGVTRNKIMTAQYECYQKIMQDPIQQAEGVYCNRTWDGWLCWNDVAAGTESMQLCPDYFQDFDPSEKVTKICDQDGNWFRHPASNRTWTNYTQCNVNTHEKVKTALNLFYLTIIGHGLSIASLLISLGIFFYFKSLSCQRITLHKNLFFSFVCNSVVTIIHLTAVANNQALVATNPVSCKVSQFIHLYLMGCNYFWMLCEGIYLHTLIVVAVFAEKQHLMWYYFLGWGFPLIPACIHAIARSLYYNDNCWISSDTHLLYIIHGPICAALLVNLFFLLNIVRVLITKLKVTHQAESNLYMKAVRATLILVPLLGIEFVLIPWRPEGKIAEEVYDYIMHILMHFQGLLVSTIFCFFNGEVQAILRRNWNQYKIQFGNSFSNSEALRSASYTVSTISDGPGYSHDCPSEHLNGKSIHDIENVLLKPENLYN
# Cytochrome P450 3A4, sequence (P08684 whole entry): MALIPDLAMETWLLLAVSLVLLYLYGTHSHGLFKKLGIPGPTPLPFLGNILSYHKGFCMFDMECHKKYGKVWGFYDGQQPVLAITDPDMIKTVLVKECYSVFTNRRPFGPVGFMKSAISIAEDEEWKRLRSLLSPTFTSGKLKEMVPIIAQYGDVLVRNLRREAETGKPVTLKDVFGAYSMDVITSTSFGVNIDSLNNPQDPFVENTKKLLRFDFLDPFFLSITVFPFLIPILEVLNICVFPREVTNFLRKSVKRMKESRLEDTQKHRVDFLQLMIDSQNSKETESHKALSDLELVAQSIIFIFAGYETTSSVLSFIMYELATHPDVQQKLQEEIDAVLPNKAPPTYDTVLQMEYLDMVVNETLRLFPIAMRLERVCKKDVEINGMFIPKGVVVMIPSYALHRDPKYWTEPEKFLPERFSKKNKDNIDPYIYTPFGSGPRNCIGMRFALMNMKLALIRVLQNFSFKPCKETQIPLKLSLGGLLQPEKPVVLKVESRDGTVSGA
# Cytochrome P450 2C19, sequence (P33261 whole entry): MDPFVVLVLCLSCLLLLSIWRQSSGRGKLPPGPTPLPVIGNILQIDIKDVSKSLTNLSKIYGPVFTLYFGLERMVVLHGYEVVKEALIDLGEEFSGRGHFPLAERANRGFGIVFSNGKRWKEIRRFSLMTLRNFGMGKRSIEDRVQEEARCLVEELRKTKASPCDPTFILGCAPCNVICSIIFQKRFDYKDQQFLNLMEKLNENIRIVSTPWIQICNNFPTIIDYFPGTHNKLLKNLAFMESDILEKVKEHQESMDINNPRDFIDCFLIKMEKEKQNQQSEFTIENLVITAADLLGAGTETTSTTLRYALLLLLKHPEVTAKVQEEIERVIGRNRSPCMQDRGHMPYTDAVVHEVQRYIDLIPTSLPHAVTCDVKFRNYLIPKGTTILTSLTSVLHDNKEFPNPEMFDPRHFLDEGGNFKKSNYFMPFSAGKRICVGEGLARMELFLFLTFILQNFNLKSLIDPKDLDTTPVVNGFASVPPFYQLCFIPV
# Cytochrome P450 2C9, sequence (P11712 whole entry): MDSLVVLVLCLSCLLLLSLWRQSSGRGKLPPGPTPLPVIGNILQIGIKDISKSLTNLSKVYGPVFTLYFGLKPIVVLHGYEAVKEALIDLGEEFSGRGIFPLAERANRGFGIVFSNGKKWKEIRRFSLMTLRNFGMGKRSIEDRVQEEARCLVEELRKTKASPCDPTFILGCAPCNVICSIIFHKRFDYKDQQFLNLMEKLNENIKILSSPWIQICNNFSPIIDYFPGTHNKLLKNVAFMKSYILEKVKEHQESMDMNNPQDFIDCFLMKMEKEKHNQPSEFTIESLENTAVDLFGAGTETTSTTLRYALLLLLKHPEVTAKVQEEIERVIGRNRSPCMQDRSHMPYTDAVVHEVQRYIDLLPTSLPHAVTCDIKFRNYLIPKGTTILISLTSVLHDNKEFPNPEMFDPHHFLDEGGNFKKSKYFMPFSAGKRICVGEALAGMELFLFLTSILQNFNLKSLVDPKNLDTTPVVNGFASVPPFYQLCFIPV
SMILES,IC50 [1] [nM],EC50 [2] [nM],also measured
O=C(N[C@H](Cc1csc2ccccc12)C(=O)N1CCC(C2CCNCC2)CC1)N1CCC(n2c(=O)[nH]c3ccccc32)CC1,4,–,–
O=C(N[C@H](Cc1csc2ccccc12)C(=O)N1CCC(N2CCCCC2)CC1)N1CCC2(CC1)C(=O)Nc1ccccc12,170,–,–
O=C1NCC2(CCN(C(=O)N[C@H](Cc3csc4ccccc34)C(=O)N3CCC(N4CCCCC4)CC3)CC2)c2ccccc21,150,130,–
CN1c2ccccc2C(=O)NC12CCN(C(=O)N[C@H](Cc1csc3ccccc13)C(=O)N1CCC(N3CCCCC3)CC1)CC2,860,–,–
O=C(N[C@H](Cc1csc2ccccc12)C(=O)N1CCC(N2CCCCC2)CC1)N1CCC2(CC1)C(=O)NCN2c1ccccc1,330,–,–
O=C(N[C@H](Cc1csc2ccccc12)C(=O)N1CCC(N2CCCCC2)CC1)N1CCC2(CC1)N=C(C1CCCCC1)NC2=O,8500,–,–
O=C1Nc2ccccc2C2(CCN(C(=O)N[C@H](Cc3csc4ccccc34)C(=O)N3CCC(N4CCCCC4)CC3)CC2)O1,20,31,EC50 [3]: 19 nM; IC50 [4]: > 40 µM; IC50 [5]: < 1000 nM
O=C(N[C@H](Cc1csc2ccccc12)C(=O)N1CCC(N2CCCCC2)CC1)N1CCC(N2Cc3ccccc3NC2=O)CC1,3,–,–

# Continued, in another order:
IC50 [1] [nM],EC50 [2] [nM],SMILES,also measured
9,–,O=C(N[C@H](Cc1csc2ccccc12)C(=O)N1CCC(N2CCCCC2)CC1)N1CCC(n2c(=O)[nH]c3ccccc32)CC1,–
23,12,O=C1CC2(CCN(C(=O)N[C@H](Cc3csc4ccccc34)C(=O)N3CCC(N4CCCCC4)CC3)CC2)c2ccccc2N1,–
29,15,O=C1Cc2ccccc2C2(CCN(C(=O)N[C@H](Cc3csc4ccccc34)C(=O)N3CCC(N4CCCCC4)CC3)CC2)N1,–
20,13,O=C(N[C@H](Cc1csc2ccccc12)C(=O)N1CCC(N2CCCCC2)CC1)N1CCC2(CC1)N=C(c1ccccc1)NC2=O,EC50 [3]: 63 nM; IC50 [4]: > 40 µM; IC50 [5]: < 1000 nM
1400,–,O=C(N[C@H](Cc1csc2ccccc12)C(=O)N1CCC(N2CCCCC2)CC1)N1CCC2(CC1)N=C(c1ccncc1)NC2=O,–
210,–,O=C(N[C@H](Cc1csc2ccccc12)C(=O)N1CCC(N2CCCCC2)CC1)N1CCC2(CC1)N=C(c1cccnc1)NC2=O,–
5,3,O=C1Nc2ccccc2C2(CCN(C(=O)N[C@H](Cc3csc4ccccc34)C(=O)N3CCC(N4CCCCC4)CC3)CC2)N1,"EC50 [3]: 32 nM; IC50 [6]: > 40 µM; IC50 [7]: > 40 µM; IC50 [8]: > 40 µM; remaining at 10 min, 3 µM [9]: 82%; remaining at 10 min, 3 µM [10]: 100%; IC50 [5]: 100 nM"
